ChEMBL document CHEMBL1140207, “A small molecule inhibitor, 1,2,4,5-benzenetetraamine tetrahydrochloride, targeting the y397 site of focal adhesion kinase decreases tumor growth” (J Med Chem, 2008)
Active and inactive are the calls of the source. No cut-off for these calls is given here.

Legend:
[1] = molecular target: Insulin-like growth factor 1 receptor (Homo sapiens) (UniProt P08069); assay: Inhibition of recombinant IGF1R at 1 uM
Procedure, shortened: (§1)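 Commercial kinase profiling panel: recombinant enzymes (including FAK kinase domain 411-686 a.a.) tested with 1 μM compound, 10 μM ATP and kinase substrates; % inhibition versus untreated; mean ± SE of two independent experiments.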

[2] = molecular target: Focal adhesion kinase 1 (Homo sapiens) (UniProt Q05397); assay: Inhibition of FAK-Y397 phosphorylation in human BT474 cells at 100 uM after 24 hrs by Western blotting; assay type: cell-based; conditions: BT-474
Procedure, shortened: (§2)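 BT474 cells treated 100 μM for 24 h; Western blot with Y397-FAK and Y118-paxillin antibodies, total FAK, paxillin and β-actin as expression/loading references.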

BT-474 [3] = assay: Induction of necrosis in non-apoptotic human BT474 cells after 24 hrs by propidium iodide staining based Zeiss fluorescent microscope; assay type: functional, cell-based
Procedure, shortened: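 BT474 cells treated at 10 and 100 μM, collected, stained 10 min with propidium iodide (10 μg/ml) for dead necrotic cells plus Hoechst (10 μg/ml) for nuclei; examined by fluorescence microscopy.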

[4] = molecular target: Focal adhesion kinase 1 (Homo sapiens) (UniProt Q05397); assay: Inhibition of FAK-Y397 phosphorylation in human BT474 cells at 100 uM by Western blotting; assay type: cell-based; conditions: BT-474, TDE = time-dependent effect
Procedure, shortened: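 BT474 cells given 100 μM for 1–24 h; Y397-FAK and total FAK normalized to β-actin by densitometry, expressed relative to untreated; three independent experiments, mean ± SE.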

[5] = molecular target: Proto-oncogene tyrosine-protein kinase Src (Homo sapiens) (UniProt P12931); assay: Inhibition of recombinant c-Src at 1 uM; procedure, shortened: as §1
BT-474 [6] = assay: Inhibition of tumor growth in human BT474 cells xenografted in mouse assessed as reduction in tumor weight at 30 mg/kg administered daily for 5 days per week measured after 23 days; assay type: functional, organism-based; parameters: dose 30 mg/kg
Procedure, shortened: (§3)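 BT474 cells injected subcutaneously into mice (5 per group); dosing at 30 mg/kg daily, 5 days per week, starting the day after injection; untreated mice as controls.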

BT-474 [7] = assay: Effect on human BT474 cell survival assessed as cell detachment at 100 to 200 uM after 24 hrs by hemocytometer; assay type: functional
Procedure, shortened: (§4)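 BT474 cells treated at a range of doses; detached cells counted on a hemacytometer; means ± standard errors of three independent experiments, versus untreated cells.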

[8] = molecular target: RAF proto-oncogene serine/threonine-protein kinase (Homo sapiens) (UniProt P04049); assay: Inhibition of recombinant c-RAF at 1 uM; procedure, shortened: as §1
[9] = molecular target: Vascular endothelial growth factor receptor 3 (Homo sapiens) (UniProt P35916); assay: Inhibition of recombinant Flt4 at 1 uM; procedure, shortened: as §1
[10] = molecular target: Protein-tyrosine kinase 2-beta (Homo sapiens) (UniProt Q14289); assay: Inhibition of recombinant Pyk2 at 1 uM; procedure, shortened: as §1
T47D = assay: Cytotoxicity against human T47D cells assessed as decrease in cell viability at 100 uM after 24 hrs by MTT assay; assay type: functional, cell-based
Procedure, shortened: (§5)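 Cells given each compound at 100 μM for 24 h, then MTT viability assay; known FAK inhibitor 1a used as reference control.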

[11] = molecular target: Epidermal growth factor receptor (Homo sapiens) (UniProt P00533); assay: Inhibition of recombinant EGFR at 1 uM; procedure, shortened: as §1
BT-474 [12] = assay: Effect on human BT474 cell survival assessed as cell detachment at 10 uM after 24 hrs by hemocytometer; assay type: functional; procedure, shortened: as §4
Paxillin (Homo sapiens) [13] = molecular target: Paxillin (Homo sapiens) (UniProt P49023); assay: Inhibition of paxillin phosphorylation in human BT474 cells at 100 uM after 24 hrs by Western blotting; assay type: cell-based; conditions: BT-474
[14] = molecular target: Protein-tyrosine kinase 2-beta (Homo sapiens) (UniProt Q14289); assay: Inhibition of recombinant full length Pyk2 autophosphorylation expressed in baculovirus by SDS-PAGE
Procedure, shortened: (§6)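 In vitro autophosphorylation: 0.1 μg purified recombinant FAK or Pyk-2 with γ-32P-ATP and varying inhibitor doses, 10 min at room temperature; three independent experiments.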

A549 = assay: Cytotoxicity against human A549 cells assessed as decrease in cell viability at 100 uM after 24 hrs by MTT assay; assay type: functional, cell-based
[15] = molecular target: Platelet-derived growth factor receptor alpha (Homo sapiens) (UniProt P16234); assay: Inhibition of recombinant PDGFRa at 1 uM; procedure, shortened: as §1
[16] = molecular target: Focal adhesion kinase 1 (Homo sapiens) (UniProt Q05397); assay: Inhibition of recombinant full length FAK-mediated GST-paxillin […] expressed in baculovirus by SDS-PAGE
Procedure, shortened: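 Purified recombinant FAK (0.1 μg) with GST-paxillin substrate, γ-32P-ATP and varying inhibitor doses, 10 min at room temperature.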

BT-474 [17] = assay: Induction of apoptosis in human BT474 cells assessed as cleavage of 89 kDa PARP at 1 uM after 24 hrs by Western blotting; assay type: functional, cell-based
Procedure, shortened: (§7)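 BT474 cells treated at various doses; lysates immunoblotted with PARP antibody, scoring cleaved 89 kDa fragment.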

[18] = Effect on human MCF10A cell survival assessed as cell detachment at 100 uM after 24 hrs by hemocytometer; assay type: ADME, cell-based; conditions: mcf-10a
Procedure, shortened: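 Normal breast MCF10A cells were treated with a range of compound doses. Detached cells were counted on a hemacytometer, and values are means ± standard errors of three independent experiments.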

BT-474 [19] = assay: Inhibition of human BT474 cells adhesion on collagen coated plates at 100 uM after 3 hrs by crystal violet staining
BT-474 [20] = assay: Induction of apoptosis in human BT474 cells assessed as presence of apoptotic nuclei at 100 uM after 24 hrs by […] staining; assay type: functional, cell-based
Procedure, shortened: (§8)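 BT474 cells treated 24 h at various doses; apoptotic nuclei scored by Hoechst staining; means ± SD of four independent experiments versus untreated cells.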

Mus musculus [21] = assay: Inhibition of tumor growth in human BT474 cells xenografted in mouse assessed as animal weight loss at 30 mg/kg administered daily for 5 days per week measured after 23 days; assay type: organism-based, BT-474; parameters: dose 30 mg/kg; conditions: in vivo, 552 h
Procedure, shortened: (§9)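 BT474 breast cancer cells were injected subcutaneously into 5 mice. Dosing at 30 mg/kg started the day after injection and was given daily, 5 days per week. Five untreated mice served as controls.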

BT-474 [22] = assay: Cytotoxicity against human BT474 cells assessed as decrease in cell viability at 100 uM after 24 hrs by MTT assay; assay type: functional, cell-based; procedure, shortened: as §5
[23] = molecular target: Hepatocyte growth factor receptor (Homo sapiens) (UniProt P08581); assay: Inhibition of recombinant Met at 1 uM; procedure, shortened: as §1
BT-474 [24] = assay: Effect on human BT474 cell survival assessed as cell detachment after 24 hrs by hemocytometer; assay type: functional, cell-based; procedure, shortened: as §4
HT-29 = assay: Cytotoxicity against human HT-29 cells assessed as decrease in cell viability at 100 uM after 24 hrs by MTT assay; assay type: functional, cell-based
[25] = molecular target: Vascular endothelial growth factor receptor 3 (Homo sapiens) (UniProt P35916); assay: Inhibition of VEGFR3 phosphorylation in human BT474 cells at 100 uM after 24 hrs by Western blotting; assay type: cell-based; conditions: BT-474
BT-474 [26] = assay: Inhibition of tumor growth in human BT474 cells xenografted in mouse assessed as tumor volume at 30 mg/kg administered daily for 5 days per week measured after 23 days; assay type: functional, organism-based; parameters: dose 30 mg/kg; procedure, shortened: as §3
[27] = molecular target: Protein-tyrosine kinase 2-beta (Homo sapiens) (UniProt Q14289); assay: Inhibition of Pyk2-Y402 phosphorylation in human BT474 cells at 100 uM after 24 hrs by Western blotting; assay type: cell-based; conditions: BT-474
Procedure, shortened: (§10)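 BT474 cells treated at different doses; Western blot for Y397-FAK then total FAK, plus Y402-Pyk-2; β-actin for loading.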

C8161 = assay: Cytotoxicity against human C8161 cells assessed as decrease in cell viability at 100 uM after 24 hrs by MTT assay; assay type: functional, cell-based
Procedure, shortened: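 Cells from breast cancer and melanoma lines were exposed to compound for 24 h and viability was read by MTT assay. A reference FAK inhibitor served as the control.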

BT-474 [28] = assay: Cytotoxicity against human BT474 cells assessed as decrease in cell viability after 24 hrs by MTT assay; assay type: functional, cell-based
Procedure, shortened: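 BT474 breast cancer cells exposed to a range of doses for 24 h; viability by MTT; mean of triplicate determinations ± SD versus untreated cells.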

[29] = molecular target: Focal adhesion kinase 1 (Homo sapiens) (UniProt Q05397); assay: Inhibition of recombinant full length FAK autophosphorylation expressed in baculovirus by SDS-PAGE; procedure, shortened: as §6
[30] = molecular target: Focal adhesion kinase 1 (Homo sapiens) (UniProt Q05397); assay: Inhibition of total FAK autophosphorylation in human BT474 cells at 100 uM after 24 hrs by Western blotting; assay type: cell-based; conditions: BT-474
Procedure, shortened: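 BT474 lysates immunoprecipitated with FAK antibody, blotted with phosphotyrosine antibody, then stripped and reprobed for FAK.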

BT-474 [31] = assay: Induction of apoptosis in human BT474 cells at 50 to 100 uM after 24 hrs by […] staining; assay type: functional; procedure, shortened: as §8
BT-474 [32] = assay: Inhibition of human BT474 cells adhesion on collagen coated plates after 3 hrs by crystal violet staining
BT-474 [33] = assay: Induction of apoptosis in human BT474 cells assessed as cleavage of 89 kDa PARP after 24 hrs by Western blotting
BT-474 [34] = assay: Effect on human BT474 cell survival assessed as cell detachment at 100 uM after 24 hrs by hemocytometer; assay type: functional; procedure, shortened: as §4
Mus musculus [35] = assay: Inhibition of tumor growth in human BT474 cells xenografted in mouse assessed as animal death at 30 mg/kg administered daily for 5 days per week measured after 23 days; assay type: organism-based, BT-474; parameters: dose 30 mg/kg; conditions: in vivo, 552 h; procedure, shortened: as §9
[36] = molecular target: Proto-oncogene tyrosine-protein kinase Src (Homo sapiens) (UniProt P12931); assay: Inhibition of c-Src phosphorylation in human BT474 cells at 100 uM after 24 hrs by Western blotting; assay type: cell-based; conditions: BT-474
BT-474 [37] = assay: Effect on human BT474 cell survival assessed as cell detachment at 50 uM after 24 hrs by hemocytometer; assay type: functional; procedure, shortened: as §4
[38] = molecular target: Focal adhesion kinase 1 (Homo sapiens) (UniProt Q05397); assay: Inhibition of recombinant FAK domain (411 to 686 amino acids) without N terminal domain containing Y397 site at 1 uM; procedure, shortened: as §1
MCF7 = assay: Cytotoxicity against human MCF7 cells assessed as decrease in cell viability at 100 uM after 24 hrs by MTT assay; assay type: functional, cell-based; procedure, shortened: as §5
[39] = molecular target: PI3-kinase p110-delta/p85-alpha (Homo sapiens) (UniProt P27986+O00329); assay: Inhibition of recombinant PI3 kinase p110delta/p85-alpha subunit at 1 uM; procedure, shortened: as §1
BT-474 [40] = assay: Induction of apoptosis in human BT474 cells assessed as cleavage of 89 kDa PARP at 100 uM after 24 hrs by Western blotting; assay type: functional, cell-based; procedure, shortened: as §7
Paxillin (Homo sapiens) [41] = molecular target: Paxillin (Homo sapiens) (UniProt P49023); assay: Inhibition of paxillin-Y118 phosphorylation in human BT474 cells at 100 uM after 24 hrs by Western blotting; assay type: cell-based; conditions: BT-474; procedure, shortened: as §2
[42] = molecular target: Focal adhesion kinase 1 (Homo sapiens) (UniProt Q05397); assay: Inhibition of FAK-Y397 phosphorylation in human BT474 cells after 24 hrs by Western blotting; assay type: cell-based; conditions: BT-474; procedure, shortened: as §10

Focal adhesion kinase 1 (Homo sapiens), sequence (Q05397 2-1052 limits assumed): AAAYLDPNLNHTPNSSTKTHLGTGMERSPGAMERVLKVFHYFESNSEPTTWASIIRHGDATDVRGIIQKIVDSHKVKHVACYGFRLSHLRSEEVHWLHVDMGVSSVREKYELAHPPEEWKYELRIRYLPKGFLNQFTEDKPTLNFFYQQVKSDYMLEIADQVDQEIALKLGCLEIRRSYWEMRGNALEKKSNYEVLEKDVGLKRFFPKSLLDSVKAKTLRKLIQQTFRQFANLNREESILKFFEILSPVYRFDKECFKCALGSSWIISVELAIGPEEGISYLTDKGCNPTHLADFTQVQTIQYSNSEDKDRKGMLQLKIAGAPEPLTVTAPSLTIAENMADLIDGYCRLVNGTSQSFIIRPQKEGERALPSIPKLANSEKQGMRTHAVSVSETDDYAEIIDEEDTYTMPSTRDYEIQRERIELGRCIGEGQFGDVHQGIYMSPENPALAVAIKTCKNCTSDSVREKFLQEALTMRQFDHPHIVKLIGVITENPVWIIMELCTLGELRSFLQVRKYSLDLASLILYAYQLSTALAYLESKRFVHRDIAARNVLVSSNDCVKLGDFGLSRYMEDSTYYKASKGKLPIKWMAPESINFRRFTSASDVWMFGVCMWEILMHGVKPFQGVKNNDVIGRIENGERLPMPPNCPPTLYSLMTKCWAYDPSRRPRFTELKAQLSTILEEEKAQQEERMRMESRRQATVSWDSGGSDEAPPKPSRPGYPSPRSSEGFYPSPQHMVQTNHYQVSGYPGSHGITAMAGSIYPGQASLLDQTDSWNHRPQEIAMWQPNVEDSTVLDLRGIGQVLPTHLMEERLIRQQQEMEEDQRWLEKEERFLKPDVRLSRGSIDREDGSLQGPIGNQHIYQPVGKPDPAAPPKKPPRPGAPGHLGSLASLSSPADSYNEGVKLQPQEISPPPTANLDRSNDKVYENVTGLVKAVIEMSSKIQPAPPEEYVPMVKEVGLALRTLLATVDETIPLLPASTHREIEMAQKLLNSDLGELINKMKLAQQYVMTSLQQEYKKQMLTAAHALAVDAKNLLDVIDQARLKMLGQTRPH
Protein-tyrosine kinase 2-beta (Homo sapiens), sequence (Q14289 whole entry, looked up): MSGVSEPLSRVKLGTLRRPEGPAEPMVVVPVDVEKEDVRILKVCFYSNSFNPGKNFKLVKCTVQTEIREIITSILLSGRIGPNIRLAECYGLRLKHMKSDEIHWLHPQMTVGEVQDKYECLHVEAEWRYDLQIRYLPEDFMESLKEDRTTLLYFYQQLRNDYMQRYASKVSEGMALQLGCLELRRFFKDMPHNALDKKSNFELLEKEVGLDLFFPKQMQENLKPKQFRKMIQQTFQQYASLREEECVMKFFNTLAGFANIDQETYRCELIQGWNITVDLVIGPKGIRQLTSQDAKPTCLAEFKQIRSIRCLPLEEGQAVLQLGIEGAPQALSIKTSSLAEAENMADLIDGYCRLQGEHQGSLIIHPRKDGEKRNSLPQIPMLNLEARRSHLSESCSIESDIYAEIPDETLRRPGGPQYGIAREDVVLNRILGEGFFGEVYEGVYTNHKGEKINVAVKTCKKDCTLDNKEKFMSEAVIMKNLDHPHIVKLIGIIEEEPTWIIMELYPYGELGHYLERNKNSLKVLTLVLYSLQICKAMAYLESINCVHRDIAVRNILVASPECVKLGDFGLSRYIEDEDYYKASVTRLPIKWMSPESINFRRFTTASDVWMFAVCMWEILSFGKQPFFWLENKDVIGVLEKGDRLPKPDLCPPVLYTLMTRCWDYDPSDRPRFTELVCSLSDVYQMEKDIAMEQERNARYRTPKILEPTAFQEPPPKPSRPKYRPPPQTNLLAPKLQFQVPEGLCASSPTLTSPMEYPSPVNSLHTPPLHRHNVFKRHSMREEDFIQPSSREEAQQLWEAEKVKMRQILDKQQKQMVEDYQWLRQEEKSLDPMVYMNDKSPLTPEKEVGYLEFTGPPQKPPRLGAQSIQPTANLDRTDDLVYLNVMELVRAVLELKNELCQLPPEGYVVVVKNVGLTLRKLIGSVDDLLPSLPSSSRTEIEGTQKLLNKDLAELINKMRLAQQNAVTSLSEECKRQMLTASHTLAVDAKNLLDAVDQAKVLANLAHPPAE
Paxillin (Homo sapiens), sequence (P49023 whole entry): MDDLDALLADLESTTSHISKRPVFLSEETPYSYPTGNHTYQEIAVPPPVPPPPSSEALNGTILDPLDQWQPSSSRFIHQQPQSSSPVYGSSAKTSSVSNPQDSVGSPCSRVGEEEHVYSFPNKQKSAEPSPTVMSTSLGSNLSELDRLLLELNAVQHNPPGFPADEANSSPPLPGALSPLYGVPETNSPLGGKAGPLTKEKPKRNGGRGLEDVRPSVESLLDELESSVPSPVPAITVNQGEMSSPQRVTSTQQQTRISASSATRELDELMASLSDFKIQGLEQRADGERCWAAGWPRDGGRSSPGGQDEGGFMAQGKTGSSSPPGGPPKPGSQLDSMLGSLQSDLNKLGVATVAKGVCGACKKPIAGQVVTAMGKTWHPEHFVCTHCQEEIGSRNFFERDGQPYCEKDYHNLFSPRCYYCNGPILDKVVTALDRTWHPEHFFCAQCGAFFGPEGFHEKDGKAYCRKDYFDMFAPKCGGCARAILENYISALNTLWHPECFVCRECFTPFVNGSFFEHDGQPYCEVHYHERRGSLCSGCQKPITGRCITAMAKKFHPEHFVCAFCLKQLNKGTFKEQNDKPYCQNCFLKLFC
Proto-oncogene tyrosine-protein kinase Src (Homo sapiens), sequence (P12931 2-536 limits assumed): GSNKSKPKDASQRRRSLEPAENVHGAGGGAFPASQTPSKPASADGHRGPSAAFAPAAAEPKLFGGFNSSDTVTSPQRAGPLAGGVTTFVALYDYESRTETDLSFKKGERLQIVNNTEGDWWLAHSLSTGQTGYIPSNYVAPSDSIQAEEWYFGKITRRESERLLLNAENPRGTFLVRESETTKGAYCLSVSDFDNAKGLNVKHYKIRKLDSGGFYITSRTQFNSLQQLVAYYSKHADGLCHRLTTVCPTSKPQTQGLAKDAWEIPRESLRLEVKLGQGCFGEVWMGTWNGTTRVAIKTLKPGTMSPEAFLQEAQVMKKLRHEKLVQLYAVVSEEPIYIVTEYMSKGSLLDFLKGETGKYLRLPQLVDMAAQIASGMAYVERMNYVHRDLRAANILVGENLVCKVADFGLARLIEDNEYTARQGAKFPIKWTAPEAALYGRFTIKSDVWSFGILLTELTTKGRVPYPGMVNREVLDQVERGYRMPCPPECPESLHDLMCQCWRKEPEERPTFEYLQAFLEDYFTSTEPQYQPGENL
Vascular endothelial growth factor receptor 3 (Homo sapiens), sequence (P35916 whole entry): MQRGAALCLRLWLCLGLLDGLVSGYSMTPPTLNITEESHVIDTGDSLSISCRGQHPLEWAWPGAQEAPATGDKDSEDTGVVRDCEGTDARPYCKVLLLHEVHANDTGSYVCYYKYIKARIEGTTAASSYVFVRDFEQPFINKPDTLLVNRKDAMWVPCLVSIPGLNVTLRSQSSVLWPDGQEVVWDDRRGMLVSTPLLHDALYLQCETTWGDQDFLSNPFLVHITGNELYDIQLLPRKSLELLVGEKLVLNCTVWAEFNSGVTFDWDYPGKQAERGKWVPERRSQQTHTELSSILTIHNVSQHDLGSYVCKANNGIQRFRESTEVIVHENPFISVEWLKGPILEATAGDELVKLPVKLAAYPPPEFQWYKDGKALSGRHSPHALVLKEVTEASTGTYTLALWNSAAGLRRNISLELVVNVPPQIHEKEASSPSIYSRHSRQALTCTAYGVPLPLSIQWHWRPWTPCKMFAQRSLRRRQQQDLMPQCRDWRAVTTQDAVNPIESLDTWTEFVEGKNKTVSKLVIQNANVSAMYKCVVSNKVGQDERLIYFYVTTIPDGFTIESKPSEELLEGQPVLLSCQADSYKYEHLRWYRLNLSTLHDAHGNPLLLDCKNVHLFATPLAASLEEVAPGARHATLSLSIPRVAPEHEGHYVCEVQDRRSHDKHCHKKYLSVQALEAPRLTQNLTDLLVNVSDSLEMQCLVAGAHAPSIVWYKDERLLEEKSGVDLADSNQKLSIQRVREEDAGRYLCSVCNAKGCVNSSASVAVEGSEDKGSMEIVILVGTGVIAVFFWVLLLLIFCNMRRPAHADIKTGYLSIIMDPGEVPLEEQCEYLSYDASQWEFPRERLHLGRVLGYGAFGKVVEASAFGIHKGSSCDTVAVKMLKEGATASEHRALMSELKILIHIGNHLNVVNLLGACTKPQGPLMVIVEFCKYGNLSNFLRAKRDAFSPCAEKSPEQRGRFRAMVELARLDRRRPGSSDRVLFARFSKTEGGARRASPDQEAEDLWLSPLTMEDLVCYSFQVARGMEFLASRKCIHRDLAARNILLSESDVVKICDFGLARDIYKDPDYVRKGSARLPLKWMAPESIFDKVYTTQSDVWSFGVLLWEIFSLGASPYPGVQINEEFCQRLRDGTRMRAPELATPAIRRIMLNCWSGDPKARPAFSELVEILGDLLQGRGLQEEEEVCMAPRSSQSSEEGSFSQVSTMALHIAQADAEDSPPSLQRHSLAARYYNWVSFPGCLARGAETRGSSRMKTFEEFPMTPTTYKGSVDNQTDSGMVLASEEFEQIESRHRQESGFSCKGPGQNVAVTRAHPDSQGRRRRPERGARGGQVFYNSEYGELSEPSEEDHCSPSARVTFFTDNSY

With `Cl.Nc1cc(N)c(N)cc1N` the Activity [1] was “inactive”, the Activity [2] was “Active” and the Activity (BT-474 [3]) was “Dose-dependent effect”. For the same compound, the Activity [4] was “tde”, the Activity [5] was “inactive” and the Activity (BT-474 [6]) was “Active”. The Activity (BT-474 [7]) was 64%, the Activity [8] was “inactive” and the Activity [9] was “inactive”. For the same compound, the Activity [10] was “inactive”, the Activity (T47D) was “Active” and the Activity [11] was “inactive”. The Activity (BT-474 [12]) was 8%, the Activity (Paxillin (Homo sapiens) [13]) was “Active” and the Activity [14] was “inactive”. The Activity (A549) was “Active”, the Activity [15] was “inactive” and the Activity [16] was “Dose-dependent effect”. The Activity (BT-474 [17]) was “inactive”, the Activity [18] was 15% and the Activity (BT-474 [19]) was “Active”. For the same compound, the Activity (BT-474 [20]) was “inactive”, the Activity (Mus musculus [21]) was “Non-toxic” and the Activity (BT-474 [22]) was “Active”. The Activity [23] was “inactive”, the Activity (BT-474 [24]) was “Dose-dependent effect” and the Activity (HT-29) was “Active”. For the same compound, the Activity [25] was “inactive”, the Activity (BT-474 [26]) was “Active” and the Activity [27] was “inactive”. The Activity (C8161) was “Active”, the Activity (BT-474 [28]) was “Dose-dependent effect” and the Activity [29] was “Dose-dependent effect”. For the same compound, the Activity [30] was “Active”, the Activity (BT-474 [31]) was under 5% and the Activity (BT-474 [32]) was “Dose-dependent effect”. The Activity (BT-474 [33]) was “Active”, the Activity (BT-474 [34]) was 64% and the Activity (Mus musculus [35]) was “Non-toxic”. The Activity [36] was “inactive”, the Activity (BT-474 [37]) was 38% and the Activity [38] was “inactive”. The Activity (MCF7) was “Active”, the Activity [39] was “inactive” and the Activity (BT-474 [40]) was “inactive”. For the same compound, the Activity (Paxillin (Homo sapiens) [41]) was “Active” and the Activity [42] was “Dose-dependent effect”.
